High-throughput results from PubChem BioAssay.
Mdm2-MdmX inh = inhibitors of human Mdm2/MdmX interaction; inhibition, % at 8 µM; SaOS-2 split-luciferase Mdm2/MdmX complementation, luminescence; 3% of 330,000 active; O15151+Q00987; AID 485346;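 active means inhibition of at least 50% at 8 µM in the primary screen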
CSC inhib = cancer stem cell inhibition | AID 2717 | 1.1% of 300,000 active | inhibition, % at 7.5 µM | cancer stem cell-like cells viability, luminescence; in the data active means inhibition above about 75%; inconclusive means no clear call, values can overlap the other calls; tested in HMLE shEcad cells
Beta apoptosis = blocks beta cell apoptosis | INS-1E cytokine-induced death, ATP luminescence, 48 h; percent of positive-control rescue, neutral wells zero | protection from apoptosis, % (concentration not given with the values) | 0.8% of 300,000 active | AID 435005;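 active means Every replicate reaches about 75%, or at least half do and their mean reaches it too, limit read from the data; inconclusive means At least half of replicates reach the limit but their mean does not; inactive means Under half of replicates reach the limit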;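 further: 0% = cytokine-treated negative control wells and 100% = positive control rescue; higher means more ATP so stronger rescue from cytokine killing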
Lmaj promast = inhibitors of Leishmania major promastigote growth | inhibition, % at 10 µM | Leishmania major promastigotes, resazurin fluorescence viability | 9% of 200,000 active; in the data active means inhibition above about 50%;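 further: promastigotes grown with compound for 44 hours at 28 °C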
T cruzi inh = blocks replication of Trypanosoma cruzi. T. cruzi beta-gal in NIH3T3, luminescence, 90 h. inhibition, % (test concentration not listed). 1.4% of 300,000 active;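 active means mean inhibition across valid replicates above about 55%, limit read from the data; inconclusive means mean below that limit but half or more replicates reach it; inactive means mean below it, under half of replicates reach it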;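 further: signal also drops with host cell toxicity which is not excluded here; 0% = plate median of DMSO wells and 100% = zero luminescence signal; higher percent means less beta-gal luminescence so fewer parasites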
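Read-out: Parasite load inhibition, % | Test system: Mouse NIH/3T3 fibroblasts infected with β-gal-expressing T. cruzi Tulahuen C4 | Amount: 5,000 cells/well | Medium: DMEM, 2% fetal bovine serum | Signal: GalScreen β-gal luminescence, detergent lysis, 60 min | Timing: 3 h attach, ≥90 h co-culture | Also added: Tulahuen C4 trypomastigotes, 5000/well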
SKKanGAS inh = blocks kanamycin growth of S. pyogenes SKKanGAS strain. inhibition, % at 7.5 µM. 1.3% of 300,000 active. BacTiter-Glo, 6 h;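 active means mean replicate score, as percent of positive control median, at least 50; inconclusive means mean below 50 but one replicate at or above 50; inactive means mean and every replicate below 50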;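 further: strain carries kanamycin resistance gene driven by streptokinase promoter and grows in 40 µg/ml kanamycin; loss of luminescence reflects streptokinase promoter inhibition or plain growth inhibition; 0% = median of DMSO wells and 100% = positive control at its reference dose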
The depositor's hits bear a star; ? = inconclusive; / = no result shown. An excerpt weighted towards active compounds, which were near 9.4% of everything screened.

SMILES | Mdm2-MdmX inh | CSC inhib | Beta apoptosis | Lmaj promast | T cruzi inh | SKKanGAS inh
CC(/C=N/NC(=O)c1cc(-c2cccnc2)nc2c1c(C)nn2-c1ccccc1)=C\c1ccccc1 | 24 | 40 | -5 | 57* | 30 | 20
CCN(CC)S(=O)(=O)c1cccc(NC(=O)COC(=O)/C=C/c2ccco2)c1 | -8 | 0 | -4 | 57* | 10 | 4
C=CCOc1ccc(/C=C/C(=O)OCC(=O)Nc2c(C)n(C)n(-c3ccccc3)c2=O)cc1 | 15 | 9 | -1 | / | -1 | -11
Cc1nn(C)c(Cl)c1CN1CCCC(CCC(=O)NCc2ccccc2F)C1 (stereo not given) | 3 | -7 | 1 | 37 | 60* | 1
O=C(C1CCC(CNS(=O)(=O)c2cccc3nsnc23)CC1)N1CCN(c2ccccn2)CC1 (stereo not given) | 8 | 2 | -2 | 1 | 18 | -7
O=[N+]([O-])c1ccc(C2CCCC/C2=N/OCc2ccc(F)cc2)c([N+](=O)[O-])c1 (stereo not given) | 10 | 15 | -2 | 54* | 61* | 12
COc1ccc(CCNC(=O)CSc2nnc3ccccn23)cc1 | 22 | -1 | 0 | -12 | -16 | 3
COc1ccc(C(CNC(=O)c2ccc(OCc3c(C)noc3C)cc2)N2CCCC2)cc1 (stereo not given) | 18 | / | 5 | / | / | /
CCN(C(=O)CCS(=O)(=O)c1cccc2nonc12)c1ccc(F)cc1 | 21 | -4 | -5 | / | 5 | -3
COCCCNC(=O)Cn1nnc(-c2ccc(NC(=O)c3cccnc3)cc2)n1 | 16 | -11 | 97* | -5 | -6 | 6
O=S(=O)(NCCC1=CCCCC1)c1ccc(F)cc1 | 22 | -3 | / | / | ? | 40
CN(C)CCNC(=O)c1cc(Sc2ccc(F)cc2)nc2ccccc12 | 16 | 6 | 1 | 16 | 65* | -1
Cc1cc(Nc2cnc3ccccc3n2)n(-c2ccccc2)n1 | 2 | 7 | -4 | 67* | 5 | 2
COc1cccc(NC(=O)CN(C)C(=O)c2ccccc2-c2nc3ccccc3s2)c1 | -21 | 5 | 6 | / | 5 | -7
COc1cccc(N2CC(O)Cn3c2nc2c3c(=O)[nH]c(=O)n2C)c1 (stereo not given) | 20 | 6 | -1 | / | -5 | 8
O=C(NC12CC3CC(CC(C3)C1)C2)c1ccc(-c2cccc(Cl)c2)o1 | 28 | 95* | 16 | 22 | 44 | 9
CCc1ccc(C2c3[nH]c4ccccc4c3CCN2C(=O)c2cc(C)nn2C)cc1 (stereo not given) | 34 | 48 | -27 | 60* | -1 | 27
COc1ccccc1CCC(=O)OCC(=O)Nc1ccc(C(N)=O)cc1 | 2 | -2 | 0 | / | -9 | -3
COCC1=C(C(=O)OC(C)OC(=O)OC(C)C)N2C(=O)[C@@H](NC(=O)/C(=N\OC)c3csc(N)n3)[C@H]2SC1 (stereo not given in full) | 3 | -9 | 1 | / | 3 | 102*
COc1ccc(/C=N/NS(=O)(=O)c2ccc(F)cc2)cc1COc1cc(F)ccc1[N+](=O)[O-] | 29 | 4 | 5 | 4 | 59* | 0
O=C(CCC1CCCN(C(=O)c2ccsc2)C1)N1CCN(c2ccccn2)CC1 (stereo not given) | -10 | -10 | -3 | / | 9 | -1
O=C(COc1ccc(Cl)cc1Br)Nc1nnc(C2CC2)s1 | 5 | -7 | 2 | / | / | /
CCOc1ccc(/C=C2/Sc3ccc(C(=O)N4CCN(C(=O)c5ccco5)CC4)cc3N(C)C2=O)cc1OC | 23 | 25 | 8 | 42 | 11 | 67*
COc1ccc(/C=C/C(=O)NC(=S)NNC(=O)c2cccs2)cc1OC | 27 | 0 | 1 | / | 3 | 73*
C=CCN1C(c2ccccc2)=CS/C1=C(/C#N)c1nnc(N2CCOCC2)n1-c1ccccc1 | -10 | -17 | -4 | 74* | 10 | 2
SMILES | Mdm2-MdmX inh | CSC inhib | Beta apoptosis | Lmaj promast | T cruzi inh | SKKanGAS inh
Cc1c(C)n(CCCN(C)C)c2ncnc(NCc3ccccc3)c12 | 5 | -6 | -5 | / | 55* | 2
C/C(=C\c1ccccc1)C(=O)NCCc1ccccc1 | -168 | / | -5 | -3 | 7 | -6
COc1cccc(Nc2nnc(SCC(=O)N(CC(C)C)CC(C)C)s2)c1 | 25 | -13 | 13 | 99* | 41 | -2
O=C(c1ccc(Cl)c(Cl)c1)N(Cc1ccco1)c1ccc(O)cc1 | 32 | 21 | 13 | 70* | 7 | 14
COc1cc(C=O)ccc1OC(=O)N1CCOCC1 | -19 | -7 | -3 | / | -2 | 1
CCCCN(CC)CCCNC(=O)c1csc2c1CCCCC2 | 19 | -9 | 6 | 87* | 44 | 3
CCCCCCCNC(=O)c1cc(-c2ccncc2)nc2ccccc12 | -5 | 10 | 3 | / | 57* | 1
CC(=O)Nc1c(-c2ccccc2)nc2ccc(Cl)cn12 | 13 | -10 | -3 | / | 13 | 9
Cc1ccccc1NC(=O)OCc1ccccc1 | -11 | 4 | / | / | -16 | 10
COc1ccccc1NC(=O)c1cc2n(n1)C(C(F)(F)F)CC(c1ccc3c(c1)OCO3)N2 (stereo not given) | 45 | 42 | -9 | 62* | 29 | 20
CC(C)N(Cc1ccccc1)C(=O)COC(=O)c1c(F)cccc1F | 8 | -16 | -3 | / | / | /
COc1ccc(C(=O)c2ccc([N+](=O)[O-])cc2Cl)cc1 | 7 | 15 | 2 | 8 | 60* | -10
COc1ccc(NC(=O)c2c(F)cccc2F)cc1S(=O)(=O)Nc1ccc(Br)cc1 | 18 | -4 | -3 | 52* | 20 | 13
O=C(CCNc1ccc(F)c(Cl)c1)c1ccco1 | 14 | 26 | -7 | 96* | 33 | -3
CCOC(=O)c1sc2ncnc(N3CCN(C(=O)OCC)CC3)c2c1C | 1 | / | 7 | 3 | 14 | 7
CN(CC(=O)Nc1ccccc1Cl)C(=O)COC(=O)C1CC1 | 4 | -18 | -8 | / | 0 | -4
COc1ccccc1/C=C1\SC(=S)N(CCC(=O)NNC(=O)c2ccccc2O)C1=O | 39 | -23 | -7 | / | -2 | 52*
Cc1ccccc1NC(=S)N(CCCN1CCOCC1)Cc1cccnc1 | 20 | -7 | -3 | 5 | 5 | 0
COc1ccc(N2CCN(c3nc4cc(C)ccc4cc3C=O)CC2)cc1 | 38 | 11 | 0 | / | -8 | -5
COc1ccc(CCn2c(SCCN3CCCCC3)nc3ccccc3c2=O)cc1OC | 20 | -13 | 1 | 100* | 67* | -6
C/C(=N\NC(=O)C(=O)Nc1cccc(Cl)c1C)c1ccncc1 | 16 | -3 | -9 | 69* | 5 | 5
Cc1cccc(/C(N)=N/OC(=O)c2ccncc2)c1 | -105 | 7 | 0 | / | -5 | -1
CC1=CC(C)(C)N2C(=O)C3(N=C(N)NC(Nc4ccccc4)=N3)c3cc(C)cc1c32 (stereo not given) | 19 | 2 | -3 | 96* | 15 | 0
